pIC50: −log10 of the molar value.
Assays:
Format in all cases: functional, organism-based
[1] = system: Escherichia coli; test: In vitro inhibition of Escherichia coli K-12 growth.
[2] = system: Escherichia coli; test: In vitro concentration required for growth inhibition of Escherichia coli K-12 strain resistant to 10e-3 M 5-flourouracil
In short: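 In vitro growth assay on an E. coli K-12 strain resistant to 10^-3 M 5-fluorouracil. IC50 is the concentration giving 50% inhibition of E. coli K-12 growth. The growth procedure follows earlier published methods.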

[3] = system: Escherichia coli; test: In vitro concentration required for growth inhibition of 5-fluorouracil resistant strain of Escherichia coli in presence of uracil metabolite at 10e-3 M concentration.
[4] = system: Escherichia coli; test: In vitro concentration required for growth inhibition of 5-fluorouracil resistant strain of Escherichia coli in presence of thymidine metabolite at 10e-3 M concentration.
[5] = system: Escherichia coli; test: In vitro concentration required for growth inhibition of 5-fluorouracil resistant strain of Escherichia coli in presence of cytidine metabolite at 10e-3 M concentration.
[6] = system: Escherichia coli; test: In vitro concentration required for growth inhibition of 5-fluorouracil resistant strain of Escherichia coli in presence of uridine metabolite at 10e-3 M concentration.
[7] = system: Escherichia coli; test: In vitro concentration required for growth inhibition of 5-fluorouracil resistant strain of Escherichia coli in presence of 2'-deoxycytidine metabolite at 10e-3 M concentration.
[8] = system: Escherichia coli; test: In vitro concentration required for growth inhibition of 5-fluorouracil resistant strain of Escherichia coli in presence of 2'-deoxyuridine metabolite at 10e-3 M concentration.
[9] = system: Escherichia coli; test: In vitro concentration required for growth inhibition of 5-fluorouracil resistant strain of Escherichia coli in presence of thymine metabolite at 10e-3 M concentration.
[10] = system: Escherichia coli; test: In vitro concentration required for growth inhibition of 5-fluorouracil resistant strain of Escherichia coli in presence of cytosine metabolite at 10e-3 M concentration.

| Structure (SMILES) | pIC50 [1] | also measured |
| --- | --- | --- |
| Nc1ccn(COCCOC(=O)c2ccccc2)c(=O)n1 | 3.05 | – |
| O=C(OCCOCn1ccc(=O)[nH]c1=O)c1ccccc1 | 4.00 | – |
| CC(=O)Nc1ccn(COCCO)c(=O)n1 | < 3.00 | – |
| CN(C)c1ccn(C)c(=O)n1 | 4.10 | – |
| Cc1cn(COCCOC(=O)c2ccccc2)c(=O)[nH]c1=O | 3.07 | – |
| Cn1ccc(=O)n(C)c1=O | 4.82 | – |
| O=C(OCCOCn1cc(F)c(=O)[nH]c1=O)c1ccccc1 | 5.05 | pIC50 [2]: 3.74 |
| Cc1cn(COCCN)c(=O)[nH]c1=O | 3.51 | – |
| CC(=O)Nc1ccn(COCCN=[N+]=[N-])c(=O)n1 | < 3.00 | – |
| O=c1ccn(COCCO)c(=O)[nH]1 | 3.49 | – |
| CC(=O)Nc1ccn(COCCOC(=O)Oc2ccccc2)c(=O)n1 | < 3.00 | – |
| Cc1cn(COCCN=[N+]=[N-])c(=O)[nH]c1=O | 3.60 | – |
| Cc1cn(COCCO)c(=O)[nH]c1=O | < 3.00 | – |
| COc1ccn(C)c(=O)n1 | 4.21 | – |
| O=c1[nH]c(=O)n(COCCO)cc1F | 5.92 | pIC50 [3]: 5.08; pIC50 [4]: 3.00; pIC50 [5]: 5.04; pIC50 [6]: 3.62; pIC50 [7]: 5.02; pIC50 [2]: 5.38; pIC50 [8]: 3.43; pIC50 [9]: 3.14; pIC50 [10]: 5.13 |
| CC(C)n1ccc(N)nc1=O | < 3.00 | – |
| [N-]=[N+]=NCCOCn1ccc(N)nc1=O | 3.36 | – |
| Nc1ccn(COCCO)c(=O)n1 | 4.06 | – |
| NCCOCn1ccc(N)nc1=O | < 3.00 | – |
| NC(=O)OCCOCn1ccc(N)nc1=O | 3.04 | – |
| CC(=O)C(C)n1ccc(N)nc1=O (configuration not stated) | 3.25 | – |
| CCCCCCC(C(C)=O)n1ccc(N)nc1=O (configuration not stated) | 4.52 | – |

Source: ChEMBL document CHEMBL1121868, “Synthesis and biological effects of acyclic pyrimidine nucleoside analogues” (J Med Chem, 1981)
